{
  "source": "ChEMBL document CHEMBL1158464",
  "about": "“Structure-activity relationships and cancer-cell selective toxicity of novel inhibitors of glioma-associated oncogene homologue 1 (Gli1) mediated transcription” (J Med Chem, 2009)",
  "key": {"[1]": {"system": "SJRH30", "experiment": "Cytotoxicity against human Rh30 cells at 40 uM/well after 68 hrs by alamar blue assay", "assay_type": "functional, cell-based", "how_it_was_run": "(§1)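 Cells plated in appropriate medium 24 h before compound. A 10 mM DMSO stock was diluted in EMEM to 160 µM (4×) and added in triplicate to a final 40 µM. Incubated 68 h at 37 °C, then Alamar Blue for 4 h at 37 °C. Fluorescence read at ex 510/em 590 nm. Viability taken relative to DMSO control wells.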"}, "[2]": {"system": "MDA-MB-231", "experiment": "Cytotoxicity against human MDA-MB-231 cells at 40 uM/well after 68 hrs by alamar blue assay", "assay_type": "functional, cell-based", "how_it_was_run": "as §1"}, "[3]": {"system": "Daoy", "experiment": "Cytotoxicity against human DaOY cells at 40 uM/well after 68 hrs by alamar blue assay", "assay_type": "functional, cell-based", "how_it_was_run": "as §1"}, "[4]": {"system": "DU-145", "experiment": "Cytotoxicity against human DU145 cells at 40 uM/well after 68 hrs by alamar blue assay", "assay_type": "functional, cell-based", "how_it_was_run": "as §1"}, "[5]": {"system": "Raji", "experiment": "Cytotoxicity against human Raji cells at 40 uM/well after 68 hrs by alamar blue assay", "assay_type": "functional, cell-based", "how_it_was_run": "as §1"}, "[6]": {"system": "HepG2", "experiment": "Cytotoxicity against human HepG2 cells at 40 uM/well after 68 hrs by alamar blue assay", "assay_type": "functional, cell-based", "how_it_was_run": "as §1"}, "[7]": {"system": "LN-229", "experiment": "Cytotoxicity against human LN229 cells at 40 uM/well after 68 hrs by alamar blue assay", "assay_type": "functional, cell-based", "how_it_was_run": "as §1"}, "[8]": {"system": "BJ", "experiment": "Cytotoxicity against human TERT-immortalized human BJ cells at 40 uM/well after 68 hrs by alamar blue assay", "assay_type": "cell-based", "how_it_was_run": "as §1"}},
  "note": "Activity calls are given as the source filed them. The calls are words filed in the database; no cut-off is given here.",
  "data": [
    {"smiles": "CC(C)Cc1ccc(C(C)C(=O)NCCc2ccc(O)cc2)cc1", "note": "(configuration not stated)", "values": [
      {"measurement": "Activity", "setting": "[1]", "result": "Active"},
      {"measurement": "Activity", "setting": "[2]", "result": "Active"},
      {"measurement": "Activity", "setting": "[3]", "result": "Active"},
      {"measurement": "Activity", "setting": "[4]", "result": "Active"},
      {"measurement": "Activity", "setting": "[5]", "result": "Active"},
      {"measurement": "Activity", "setting": "[6]", "result": "inactive"},
      {"measurement": "Activity", "setting": "[7]", "result": "inactive"},
      {"measurement": "Activity", "setting": "[8]", "result": "Non-toxic"}
    ]},
    {"smiles": "C[C@H](C(=O)NCCc1ccc(O)cc1)c1cccc(Cc2ccccc2)c1", "values": [
      {"measurement": "Activity", "setting": "[1]", "result": "Active"},
      {"measurement": "Activity", "setting": "[2]", "result": "Active"},
      {"measurement": "Activity", "setting": "[3]", "result": "Active"},
      {"measurement": "Activity", "setting": "[4]", "result": "Active"},
      {"measurement": "Activity", "setting": "[5]", "result": "Active"},
      {"measurement": "Activity", "setting": "[6]", "result": "inactive"},
      {"measurement": "Activity", "setting": "[7]", "result": "inactive"},
      {"measurement": "Activity", "setting": "[8]", "result": "Non-toxic"}
    ]},
    {"smiles": "O=C(Cc1cccc(Oc2ccccc2)c1)NCCc1ccc(O)cc1", "values": [
      {"measurement": "Activity", "setting": "[1]", "result": "Active"},
      {"measurement": "Activity", "setting": "[2]", "result": "Active"},
      {"measurement": "Activity", "setting": "[3]", "result": "Active"},
      {"measurement": "Activity", "setting": "[4]", "result": "Active"},
      {"measurement": "Activity", "setting": "[5]", "result": "Active"},
      {"measurement": "Activity", "setting": "[6]", "result": "inactive"},
      {"measurement": "Activity", "setting": "[7]", "result": "inactive"},
      {"measurement": "Activity", "setting": "[8]", "result": "Non-toxic"}
    ]},
    {"smiles": "O=C(Cc1ccc(Oc2ccccc2)cc1)NCCc1ccc(O)cc1", "values": [
      {"measurement": "Activity", "setting": "[1]", "result": "Active"},
      {"measurement": "Activity", "setting": "[2]", "result": "Active"},
      {"measurement": "Activity", "setting": "[3]", "result": "Active"},
      {"measurement": "Activity", "setting": "[4]", "result": "Active"},
      {"measurement": "Activity", "setting": "[5]", "result": "Active"},
      {"measurement": "Activity", "setting": "[6]", "result": "inactive"},
      {"measurement": "Activity", "setting": "[7]", "result": "inactive"},
      {"measurement": "Activity", "setting": "[8]", "result": "Non-toxic"}
    ]},
    {"smiles": "COc1ccc2[nH]cc(CC(=O)NCCc3ccc(O)cc3)c2c1", "values": [
      {"measurement": "Activity", "setting": "[1]", "result": "Active"},
      {"measurement": "Activity", "setting": "[2]", "result": "Active"},
      {"measurement": "Activity", "setting": "[3]", "result": "Active"},
      {"measurement": "Activity", "setting": "[4]", "result": "Active"},
      {"measurement": "Activity", "setting": "[5]", "result": "Active"},
      {"measurement": "Activity", "setting": "[6]", "result": "inactive"},
      {"measurement": "Activity", "setting": "[7]", "result": "inactive"},
      {"measurement": "Activity", "setting": "[8]", "result": "Non-toxic"}
    ]},
    {"smiles": "COc1ccc2cc([C@@H](C)C(=O)NCCc3ccc(O)cc3)ccc2c1", "values": [
      {"measurement": "Activity", "setting": "[1]", "result": "Active"},
      {"measurement": "Activity", "setting": "[2]", "result": "Active"},
      {"measurement": "Activity", "setting": "[3]", "result": "Active"},
      {"measurement": "Activity", "setting": "[4]", "result": "Active"},
      {"measurement": "Activity", "setting": "[5]", "result": "Active"},
      {"measurement": "Activity", "setting": "[6]", "result": "inactive"},
      {"measurement": "Activity", "setting": "[7]", "result": "inactive"},
      {"measurement": "Activity", "setting": "[8]", "result": "Non-toxic"}
    ]},
    {"smiles": "C[C@H](C(=O)NCCc1ccc(O)cc1)c1cccc(C(O)c2ccccc2)c1", "note": "(some centres not stated)", "values": [
      {"measurement": "Activity", "setting": "[1]", "result": "Active"},
      {"measurement": "Activity", "setting": "[2]", "result": "Active"},
      {"measurement": "Activity", "setting": "[3]", "result": "Active"},
      {"measurement": "Activity", "setting": "[4]", "result": "Active"},
      {"measurement": "Activity", "setting": "[5]", "result": "Active"},
      {"measurement": "Activity", "setting": "[6]", "result": "inactive"},
      {"measurement": "Activity", "setting": "[7]", "result": "inactive"},
      {"measurement": "Activity", "setting": "[8]", "result": "Non-toxic"}
    ]},
    {"smiles": "CC(C(=O)NCCc1ccc(O)cc1)c1cccc(C(=O)c2ccccc2)c1", "note": "(racemic)", "values": [
      {"measurement": "Activity", "setting": "[1]", "result": "Active"},
      {"measurement": "Activity", "setting": "[2]", "result": "Active"},
      {"measurement": "Activity", "setting": "[3]", "result": "Active"},
      {"measurement": "Activity", "setting": "[4]", "result": "Active"},
      {"measurement": "Activity", "setting": "[5]", "result": "Active"},
      {"measurement": "Activity", "setting": "[6]", "result": "inactive"},
      {"measurement": "Activity", "setting": "[7]", "result": "inactive"},
      {"measurement": "Activity", "setting": "[8]", "result": "Non-toxic"}
    ]},
    {"smiles": "O=C(Cc1ccccc1Oc1ccccc1)NCCc1ccc(O)cc1", "values": [
      {"measurement": "Activity", "setting": "[1]", "result": "Active"},
      {"measurement": "Activity", "setting": "[2]", "result": "Active"},
      {"measurement": "Activity", "setting": "[3]", "result": "Active"},
      {"measurement": "Activity", "setting": "[4]", "result": "Active"},
      {"measurement": "Activity", "setting": "[5]", "result": "Active"},
      {"measurement": "Activity", "setting": "[6]", "result": "inactive"},
      {"measurement": "Activity", "setting": "[7]", "result": "inactive"},
      {"measurement": "Activity", "setting": "[8]", "result": "Non-toxic"}
    ]}
  ]
}
